Key:
[1] = Metabolic stability in swine intestinal; assay type: in vitro ADME; details: swine intestinal (jejunum) homogenate, 20 μm, 37 °C, 1 h (Figure 1B)
[2] = In vitro plasma stability, swine plasma; assay type: in vitro ADME; details: prodrug 20 μm, 37 °C
P493B lymphoma cells = assay: Human tumor cell-to-plasma partitioning, P493B cells in human plasma; assay type: cell-based; details: human plasma with P493B cells, 0.25-2 h (Figure 3A)
Summary of the method: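 P493B lymphoma cells were grown in RPMI 1640 with L-glutamine, 10% FBS and 1% antibiotic/antimycotic at 37 °C and 5% CO2. Pelleted cells were resuspended in human plasma at 10 million cells/mL and preincubated 5 min at 37 °C. Test compound was incubated at 37 °C for 1 h, or for 0.25, 0.5, 1 and 2 h. Plasma and washed pellets were analysed for intact prodrug and DON by LC–MS/MS, with DON dabsyl-derivatised.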

[3] = Negative control incubation without enzymes; assay type: physicochemical; details: no enzyme, pH 6 buffer, 37 °C, 3 h
[4] = Pharmacokinetics in EL4 tumor-bearing CES1-/- mice; assay type: in vivo, C57BL/6 CES1−/− mice
Summary of the method: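 EL4 cells (1 × 10^6 in PBS) were implanted SC in the flank of male and female C57BL/6 CES1−/− mice (6–8 weeks). At about 400 mm3 tumour volume, a single 3.2 mg/kg SC dose was given in ethanol/Tween 80/saline (5:10:85). Plasma, jejunum and tumour were sampled at set times, n = 3 per time point. Analysis was LC–MS/MS with noncompartmental parameters, mean ± SEM.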

[5] = In vitro plasma stability, human plasma; assay type: in vitro ADME; details: prodrug 20 μm, 37 °C
[6] = Metabolic stability in swine liver homogenate; assay type: in vitro ADME; details: 20 μm, 37 °C, 1 h (Figure 1A)
[7] = In vitro plasma stability, mouse plasma; assay type: in vitro ADME; details: prodrug 20 μm, 37 °C

Structure (SMILES)	% remaining at 1 h in swine intestinal homogenate [1]	Plasma Stability (%Remaining at 1 h) Swine [2]	Plasma Stability (%Remaining at 1 h) Human [5]	also measured
CC(=O)NCCCC[C@H](NC(=O)OCC1c2ccccc2-c2ccccc21)C(=O)N[C@@H](CCC(=O)C=[N+]=[N-])C(=O)OC(C)C [Compound 3, Isopropyl 2-(2-((((9H-Fluoren-9-yl)methoxy)carbonyl)-amino)-6-acetamidohexanamido)-6-diazo-5-oxohexanoate]	instability			
CCCCCCCCCCCCCCCC(=O)N[C@@H](CCCCNC(C)=O)C(=O)N[C@@H](CCC(=O)C=[N+]=[N-])C(=O)OC(C)C [Compound 4, Isopropyl 2-(6-Acetamido-2-palmitamidohexanamido)-6-diazo-5-oxohexanoate]	unstable			
CC(=O)NCCCC[C@H](NC(=O)C12CC3CC(CC(C3)C1)C2)C(=O)N[C@@H](CCC(=O)C=[N+]=[N-])C(=O)OC(C)C [Compound 6, isopropyl 2-(6-acetamido-2-(adamantane-1-carboxamido)hexanamido)-6-diazo-5-oxohexanoate]		complete stability	complete stability	stability of intact prodrug in human plasma, time course (P493B lymphoma cells): stable over the 2 h incubation period; chemical stability in negative control without enzymes [3]: chemically stable; intact prodrug measured in tumor ([4]; EL4 tumor, SC 3.2 mg/kg): minimal; DON AUC in tumor after dosing of 6 ([4]; EL4 tumor, SC 3.2 mg/kg (1 mg/kg DON equivalent), AUC0–t): 5.1 nmol·h/g; DON AUC in jejunum (GI tissues) after dosing of 6 ([4]; jejunum, SC 3.2 mg/kg (1 mg/kg DON equivalent), AUC0–t): 0.45 nmol·h/g; intact prodrug levels in jejunum ([4]; jejunum, SC 3.2 mg/kg, below the limit of quantification): < 0.001 nmol/mL; % remaining at 1 h in swine liver homogenate [6]: 100%; Plasma Stability (%Remaining at 1 h) Mouse [7]: instability
CC(=O)NCCCC[C@H](NC(=O)[C@@H](N)Cc1c[nH]c2ccccc12)C(=O)N[C@@H](CCC(=O)C=[N+]=[N-])C(=O)OC(C)C [Compound 9, Isopropyl 2-(6-Acetamido-2-(2-amino-3-(1H-indol-3-yl)-propanamido)hexanamido)-6-diazo-5-oxohexanoate]	instability	unstable	unstable	
CC(=O)NCCCC[C@H](NC(=O)[C@H](Cc1c[nH]c2ccccc12)NC(=O)C(C)(C)C)C(=O)N[C@@H](CCC(=O)C=[N+]=[N-])C(=O)OC(C)C [Compound 11, Isopropyl 2-(2-(3-(1H-Indol-3-yl)-2-pivalamidopropanamido)-6-acetamidohexanamido)-6-diazo-5-oxohexanoate]	instability			
CC(=O)NCCCC[C@H](NC(=O)[C@@H]1Cc2ccccc2CN1)C(=O)N[C@@H](CCC(=O)C=[N+]=[N-])C(=O)OC(C)C [Compound 12, Isopropyl 2-(6-Acetamido-2-(1,2,3,4-tetrahydroisoquinoline-3-carboxamido)hexanamido)-6-diazo-5-oxohexanoate]	instability			
